In ChEMBL document CHEMBL1154413, “In vitro activities of different inhibitors of bacterial transcription against Staphylococcus epidermidis biofilm” (Antimicrob Agents Chemother, 2007):
≈ marks a conversion by molar mass, not a printed value. Calls of active or inactive are those of the source. No cut-off for these calls is given here.

How the values were obtained:
[1] = Inhibition of Staphylococcus epidermidis RNA polymerase mediated transcription
Outline: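 Transcription measured on toluene-permeabilized S. epidermidis cells, endogenous DNA as template; [5-3H]UTP incorporation read out, concentration giving 50% inhibition calculated. Triplicate.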

[2] = system: Staphylococcus epidermidis; assay: Inhibition of Staphylococcus epidermidis biofilm formation assessed as log 10 reduction of bacterial count in biofilm at 4 times MIC per well after 24 hrs; type: functional
Outline: (§1)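 S. epidermidis RP62A biofilms grown 24 h at 37°C from 10^7 CFU/ml in MHB in polystyrene microtiter wells, rinsed, then exposed 24 h at 37°C without shaking to compound in MHB (1× to 16× MIC). Washed, lysed with DMSO, bacterial ATP read by luciferase/luciferin bioluminescence, converted to log10 CFU/well via calibration against plate counts; reduction versus unchallenged biofilm. Triplicate.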

[3] = system: Staphylococcus epidermidis; assay: Ratio of MBC for Staphylococcus epidermidis to MIC for Staphylococcus epidermidis; type: functional
Outline: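 MBC obtained by extending the CLSI MIC assay (MHB, 5 × 10^5 CFU/ml, 37°C, 24 h): well portions serially diluted, spotted on MHB agar, incubated 37°C, read at 24 h as lowest concentration giving 0.1% survival. Triplicate.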

[4] = system: Staphylococcus epidermidis; assay: Antimicrobial activity against Staphylococcus epidermidis; type: functional
Outline: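 S. epidermidis RP62A; broth microdilution per CLSI in Mueller-Hinton broth, inoculum 5 × 10^5 CFU/ml, 37°C for 24 h before reading. Triplicate.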

[5] = system: Staphylococcus epidermidis; assay: Inhibition of Staphylococcus epidermidis biofilm formation assessed as reduction of >2 log 10 bacterial count in biofilm after 24 hrs; type: functional, organism-based; outline: as §1
[6] = system: Staphylococcus epidermidis; assay: Inhibition of Staphylococcus epidermidis biofilm formation assessed as log 10 reduction of bacterial count in biofilm at 0.025 ug/ml per well after 24 hrs; type: functional; outline: as §1

Row | SMILES | IC50 [1] | Activity [2] | Ratio [3] | MBC [4] | MIC [4] | Activity [5] | Activity [6]
1 | O/N=C(\Nc1cccc(Cl)c1)c1ccc(Cl)c(C(F)(F)F)c1 | 2.3 mg/L (≈ 6.59 µM) | 3 | 1 | 25 mg/L (≈ 71.6 µM) | 25 mg/L (≈ 71.6 µM) | – | –
2 | CC(=O)Nc1c2sscc-2n(C)c1=O [THIOLUTIN] | > 100 mg/L | – | 2 | 12.5 mg/L (≈ 54.8 µM) | 6.25 mg/L (≈ 27.4 µM) | inactive | –
3 | CO[C@H]1/C=C/O[C@@]2(C)Oc3c(C)c(O)c4c(O)c(c5c(nc6cc(C)ccn65)c4c3C2=O)NC(=O)/C(C)=C\C=C\[C@H](C)[C@H](O)[C@@H](C)[C@@H](O)[C@@H](C)[C@H](OC(C)=O)[C@@H]1C [RIFAXIMIN] | 0.07 mg/L (≈ 0.0891 µM) | – | 2 | 0.025 mg/L (≈ 0.0318 µM) | 0.012 mg/L (≈ 0.0153 µM) | inactive | 1.5
4 | CCOC(=O)c1c(NC(=O)Nc2ccccc2)sc2c1CCCCCC2 | 0.5 mg/L (≈ 1.34 µM) | – | >18 | > 100 mg/L | 6.25 mg/L (≈ 16.8 µM) | inactive | –
5 | CC(=O)Nc1c2sscc-2[nH]c1=O [HOLOMYCIN] | > 100 mg/L | – | 4 | 50 mg/L (≈ 233 µM) | 12.5 mg/L (≈ 58.3 µM) | inactive | –
6 | CO[C@H]1/C=C/O[C@@]2(C)Oc3c(C)c(O)c4c(O)c(c(/C=N/N5CCN(C)CC5)c(O)c4c3C2=O)NC(=O)/C(C)=C\C=C\[C@H](C)[C@H](O)[C@@H](C)[C@@H](O)[C@@H](C)[C@H](OC(C)=O)[C@@H]1C [RIFAMPIN] | 0.04 mg/L (≈ 0.0486 µM) | – | 1 | 0.006 mg/L (≈ 0.00729 µM) | 0.006 mg/L (≈ 0.00729 µM) | inactive | –
7 | O/N=C(\Nc1ccccc1)c1cccc(C(F)(F)F)c1 | 4.2 mg/L (≈ 15 µM) | 3 | 1 | 100 mg/L (≈ 357 µM) | 100 mg/L (≈ 357 µM) | – | –
8 | CO[C@H]1/C=C/O[C@@]2(C)Oc3c(C)c(O)c4c(O)c(c(/C=N/N5CCN(C6CCCC6)CC5)c(O)c4c3C2=O)NC(=O)/C(C)=C\C=C\[C@H](C)[C@H](O)[C@@H](C)[C@@H](O)[C@@H](C)[C@H](OC(C)=O)[C@@H]1C [RIFAPENTINE] | 0.08 mg/L (≈ 0.0912 µM) | – | 2 | 0.025 mg/L (≈ 0.0285 µM) | 0.012 mg/L (≈ 0.0137 µM) | inactive | 1.5
9 | CNC(=O)[C@@H](C)[C@H]1C(=O)/C(=C(O)/C=C/C(C)=C/[C@@H](C)[C@H]2O[C@@]3(C)O[C@H](C=C[C@@]34CO4)[C@@H]2C)C(=O)N1[C@@H]1CC[C@H](O)[C@H](C)O1 [STREPTOLYDIGIN] | 2.3 mg/L (≈ 3.83 µM) | – | 2 | 100 mg/L (≈ 166 µM) | 50 mg/L (≈ 83.2 µM) | inactive | –
10 | C=CCN1C(=O)/C(=C/c2ccc(-c3cccc(C(=O)O)c3)o2)SC1=S | 2.5 mg/L (≈ 6.73 µM) | 1.8 | 2 | 25 mg/L (≈ 67.3 µM) | 12.5 mg/L (≈ 33.7 µM) | inactive | –
